Measured values gathered from unrelated publications.
Lines come from different studies, so protocols differ.
Target: Tyrosine-protein kinase ZAP-70 (ZAP70, Homo sapiens, UniProt P43403)
One construct used (P43403 1-619): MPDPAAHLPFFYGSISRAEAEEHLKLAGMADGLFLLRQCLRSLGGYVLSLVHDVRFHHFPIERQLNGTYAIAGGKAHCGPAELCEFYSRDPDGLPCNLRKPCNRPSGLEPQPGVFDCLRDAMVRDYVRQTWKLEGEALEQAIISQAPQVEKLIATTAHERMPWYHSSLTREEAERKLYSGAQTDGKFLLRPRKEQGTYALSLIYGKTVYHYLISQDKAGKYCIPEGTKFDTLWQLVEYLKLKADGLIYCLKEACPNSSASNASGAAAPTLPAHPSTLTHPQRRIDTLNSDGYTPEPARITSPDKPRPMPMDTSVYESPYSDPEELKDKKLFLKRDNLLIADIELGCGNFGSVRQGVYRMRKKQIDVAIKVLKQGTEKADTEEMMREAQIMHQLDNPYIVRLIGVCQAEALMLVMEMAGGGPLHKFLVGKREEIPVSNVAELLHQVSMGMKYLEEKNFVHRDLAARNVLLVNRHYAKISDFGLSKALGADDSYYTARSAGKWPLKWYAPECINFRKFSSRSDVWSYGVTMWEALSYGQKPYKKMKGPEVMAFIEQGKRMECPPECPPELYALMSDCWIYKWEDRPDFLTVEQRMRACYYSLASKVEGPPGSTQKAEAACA

SMILES | assay | conditions | endpoint | value
CC(C)S(=O)(=O)c1ccc2nccc(Nc3ccc4sc(C5CCCC5)nc4c3)c2c1 | enzyme activity, inhibitor | 1 µM | activity vs control | 100%
Cc1ccc(NC(=O)c2ccnc(C(F)(F)F)c2)cc1-c1cc(OCCO)nc(N2CCOCC2)c1 | binding | 1 µM | remaining binding | 100%
C=CC(=O)N1CCC([C@@H]2CCNc3c(C(N)=O)c(-c4ccc(Oc5ccccc5)cc4)nn32)CC1 | enzyme activity, inhibitor | 1 µM | inhibition | 2%
N#Cc1ccc(NC(=O)Nc2ccccc2)cc1 | cell-free assay, competition with immobilised ligand | 25 µM | remaining binding | 91%
COc1ccc2oc(-c3ccc4nc(N)oc4c3)c/c(=N\c3ccccc3NC(=O)CCN)c2c1 | binding | 1 µM | remaining binding | 88%
CCCCC(=O)Nc1ccc(-c2ccc3ncn(CCC)c(=O)c3c2)cn1 | binding, competition with immobilised ligand | 0.5 µM | remaining binding | 98%
CN1CCN(C(=O)c2ccc(NC(=O)Nc3ccc(N(C)c4ccnc(Nc5ccc(CS(C)(=O)=O)cc5)n4)cc3)cc2)CC1 | binding | 1 µM | remaining binding | 65%
CC#CC(=O)N1CCC[C@H]1c1nc(-c2ccc(C(=O)Nc3ccccn3)cc2)c2c(N)nccn12 | enzyme activity, inhibitor | 1 µM | inhibition | 8%
C#Cc1cnc(Nc2ccnc(CO)c2)nc1Nc1ccccc1S(C)(=O)=NC#N (stereo not drawn) | cell-free assay | 1 µM | remaining signal | 100%
